Data from ChEMBL document CHEMBL5385902, “Synthesis of urea and thiourea derivatives of C20-epi-aminosalinomycin and their activity against Trypanosoma brucei” (Eur J Med Chem, 2023).
Converted amounts (≈) assume the structure as drawn. The source made the active and inactive calls. The rule behind the calls is not given here.

Columns and labels:
Trypanosoma brucei [1] = assay: Trypanocidal activity against bloodstream form of Trypanosoma brucei 427-221a assessed as parasite killing incubated for 24 hrs by microscopic analysis; type: functional
In short: (§1)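 Bloodstream-form T. brucei 427-221a seeded at 1 × 10^4 mL^-1 or HL-60 cells at 5 × 10^4 mL^-1 in Baltz medium with 16.7% heat-inactivated bovine serum, 0.9% DMSO, 10-fold dilutions 100 μM to 100 nM; 37 °C, 5% CO2. MIC, concentration killing all cells, determined microscopically. Possible values 100 μM down to […].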

[2] = Selectivity index, ratio of MIC for cytotoxicity against human HL60 cells to MIC for Trypanocidal activity against bloodstream form of Trypanosoma brucei 427-221a; type: toxicity, cell-based; conditions: read-out: Selectivity Index
[3] = Selectivity index, ratio of GI50 for cytotoxicity against human HL60 cells to GI50 for Trypanocidal activity against bloodstream form of Trypanosoma brucei 427-221a; type: toxicity, cell-based; conditions: read-out: RatioGI50
In short: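 Ratio of HL-60 GI50 to T. brucei GI50. Both from the resazurin assay in Baltz medium with 16.7% heat-inactivated bovine serum and 0.9% DMSO, 10-fold dilutions 100 μM to 100 nM, 24 h then 48 h with resazurin. GI50 by linear interpolation, three independent experiments.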

[4] = Cytotoxicity against human HL-60 cells assessed as inhibition of cell growth incubated for 24 hrs and measured at 48 hrs following resazurin challenge by resazurin assay; type: toxicity, cell-based
In short: (§2)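 Bloodstream-form T. brucei 427-221a (1 × 10^4 mL^-1) or HL-60 cells (5 × 10^4 mL^-1) in Baltz medium with 16.7% heat-inactivated bovine serum, 0.9% DMSO, 10-fold dilutions 100 μM to 100 nM; 37 °C, 5% CO2, 24 h. Resazurin then added, 48 h more; absorbance 570 nm, reference 630 nm. GI50 by linear interpolation; mean and SD of three independent experiments.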

Trypanosoma brucei [5] = assay: Trypanocidal activity against bloodstream form of Trypanosoma brucei 427-221a assessed as inhibition of parasite growth incubated for 24 hrs and measured at 48 hrs following resazurin challenge by resazurin assay; type: functional; conditions: time 72 hrs; in short: as §2
[6] = Cytotoxicity against human HL-60 cells assessed as cell killing incubated for 24 hrs by microscopic analysis; type: toxicity, cell-based; conditions: read-out: MIC; in short: as §1
Trypanosoma brucei [7] = assay: Trypanocidal activity against bloodstream form of Trypanosoma brucei 427-221a assessed as increase in cell swelling activity at 100 uM measured every 10 min for 60 mins by light scattering method; type: functional, organism-based
In short: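 Light-scattering cell-volume assay. 1 × 10^7 bloodstream-form T. brucei 427-221a in 200 μL Baltz medium with 100 μM compound and 0.9% DMSO; controls with DMSO only. Absorbance at 490 nm read every 10 min for 60 min; falling absorbance indicates cell swelling. Rate constant k of the absorbance decrease derived. Means of three independent experiments.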

[8] = Lipophilicity, log P of the compound; type: physicochemical; conditions: octanol/water

| SMILES | MIC (Trypanosoma brucei [1]) [µM] | selectivity ratio [2] | selectivity ratio [3] | GI50 at 72 h [4] [µM] | GI50 (Trypanosoma brucei [5]) [µM] | MCC at 24 h [6] [µM] | Activity (Trypanosoma brucei [7]) | logP [8] |
| --- | --- | --- | --- | --- | --- | --- | --- | --- |
| CCNC(=S)N[C@H]1C=C[C@]2(O[C@H]([C@@H](CC)C(=O)[C@@H](C)[C@@H](O)[C@H](C)[C@@H]3O[C@@H]([C@@H](CC)C(=O)O)CC[C@@H]3C)[C@@H](C)C[C@H]2C)O[C@@]12CC[C@@](C)([C@H]1CC[C@](O)(CC)[C@H](C)O1)O2 | 1 (≈ 0.837 µg/mL) | 100 | 56.1 | 18.5 | 0.33 | 100 | – | – |
| CC[C@@H](C(=O)[C@@H](C)[C@@H](O)[C@H](C)[C@@H]1O[C@@H]([C@@H](CC)C(=O)O)CC[C@@H]1C)[C@H]1O[C@]2(C=C[C@H](NC(=O)NCCCl)[C@]3(CC[C@@](C)([C@H]4CC[C@](O)(CC)[C@H](C)O4)O3)O2)[C@H](C)C[C@@H]1C | 10 (≈ 8.56 µg/mL) | 10 | 12 | 38.5 | 3.2 | 100 | – | – |
| CC[n+]1c(-c2ccccc2)c2cc(N)ccc2c2ccc(N)cc21 [HOMIDIUM BROMIDE] | 10 | 1 | 73.6 | 6.4 | 0.087 | 10 | – | – |
| CC[C@@H](C(=O)[C@@H](C)[C@@H](O)[C@H](C)[C@@H]1O[C@@H]([C@@H](CC)C(=O)O)CC[C@@H]1C)[C@H]1O[C@]2(C=C[C@@H](O)[C@]3(CC[C@@](C)([C@H]4CC[C@](O)(CC)[C@H](C)O4)O3)O2)[C@H](C)C[C@@H]1C [SALINOMYCIN] | 1 (≈ 0.751 µg/mL) | 100 | 74.1 | 20 | 0.27 | 100 | Active | > 6.2 |
| CCCCNC(=S)N[C@H]1C=C[C@]2(O[C@H]([C@@H](CC)C(=O)[C@@H](C)[C@@H](O)[C@H](C)[C@@H]3O[C@@H]([C@@H](CC)C(=O)O)CC[C@@H]3C)[C@@H](C)C[C@H]2C)O[C@@]12CC[C@@](C)([C@H]1CC[C@](O)(CC)[C@H](C)O1)O2 | 1 (≈ 0.865 µg/mL) | 10 | 46.7 | 8.4 | 0.18 | 10 | Active | – |
| CC[C@@H](C(=O)[C@@H](C)[C@@H](O)[C@H](C)[C@@H]1O[C@@H]([C@@H](CC)C(=O)O)CC[C@@H]1C)[C@H]1O[C@]2(C=C[C@H](NC(=O)Nc3ccccc3)[C@]3(CC[C@@](C)([C@H]4CC[C@](O)(CC)[C@H](C)O4)O3)O2)[C@H](C)C[C@@H]1C | 10 (≈ 8.69 µg/mL) | 10 | 15.5 | 44.9 | 2.9 | 100 | – | – |
| CC[C@@H](C(=O)[C@@H](C)[C@@H](O)[C@H](C)[C@@H]1O[C@@H]([C@@H](CC)C(=O)O)CC[C@@H]1C)[C@H]1O[C@]2(C=C[C@H](NC(=S)Nc3ccccc3)[C@]3(CC[C@@](C)([C@H]4CC[C@](O)(CC)[C@H](C)O4)O3)O2)[C@H](C)C[C@@H]1C | 1 (≈ 0.885 µg/mL) | 10 | 40.5 | 8.9 | 0.22 | 10 | Active | – |
| Cc1ccc(C(=O)Nc2ccc(S(=O)(=O)O)c3cc(S(=O)(=O)O)cc(S(=O)(=O)O)c23)cc1NC(=O)c1cccc(NC(=O)Nc2cccc(C(=O)Nc3cc(C(=O)Nc4ccc(S(=O)(=O)O)c5cc(S(=O)(=O)O)cc(S(=O)(=O)O)c45)ccc3C)c2)c1 [SURAMIN] | 0.1 (≈ 0.13 µg/mL) | > 1000 | > 2560 | > 100 | 0.039 | > 100 | – | – |
| CCCCNC(=O)N[C@H]1C=C[C@]2(O[C@H]([C@@H](CC)C(=O)[C@@H](C)[C@@H](O)[C@H](C)[C@@H]3O[C@@H]([C@@H](CC)C(=O)O)CC[C@@H]3C)[C@@H](C)C[C@H]2C)O[C@@]12CC[C@@](C)([C@H]1CC[C@](O)(CC)[C@H](C)O1)O2 | 1 (≈ 0.849 µg/mL) | 100 | 55 | 19.8 | 0.36 | 100 | Active | – |
| CCNC(=O)N[C@H]1C=C[C@]2(O[C@H]([C@@H](CC)C(=O)[C@@H](C)[C@@H](O)[C@H](C)[C@@H]3O[C@@H]([C@@H](CC)C(=O)O)CC[C@@H]3C)[C@@H](C)C[C@H]2C)O[C@@]12CC[C@@](C)([C@H]1CC[C@](O)(CC)[C@H](C)O1)O2 | 10 (≈ 8.21 µg/mL) | 10 | 13.1 | 42 | 3.2 | 100 | – | – |
| CC[C@@H](C(=O)[C@@H](C)[C@@H](O)[C@H](C)[C@@H]1O[C@@H]([C@@H](CC)C(=O)O)CC[C@@H]1C)[C@H]1O[C@]2(C=C[C@H](NC(=O)NCc3ccccc3)[C@]3(CC[C@@](C)([C@H]4CC[C@](O)(CC)[C@H](C)O4)O3)O2)[C@H](C)C[C@@H]1C | 10 (≈ 8.83 µg/mL) | 10 | 11.1 | 16.7 | 1.5 | 100 | – | – |
| CCCNC(=O)N[C@H]1C=C[C@]2(O[C@H]([C@@H](CC)C(=O)[C@@H](C)[C@@H](O)[C@H](C)[C@@H]3O[C@@H]([C@@H](CC)C(=O)O)CC[C@@H]3C)[C@@H](C)C[C@H]2C)O[C@@]12CC[C@@](C)([C@H]1CC[C@](O)(CC)[C@H](C)O1)O2 | 10 (≈ 8.35 µg/mL) | 10 | 12.7 | 36.7 | 2.9 | 100 | – | – |
| CC[C@@H](C(=O)[C@@H](C)[C@@H](O)[C@H](C)[C@@H]1O[C@@H]([C@@H](CC)C(=O)O)CC[C@@H]1C)[C@H]1O[C@]2(C=C[C@H](NC(=O)Nc3cccc4ccccc34)[C@]3(CC[C@@](C)([C@H]4CC[C@](O)(CC)[C@H](C)O4)O3)O2)[C@H](C)C[C@@H]1C | 10 (≈ 9.19 µg/mL) | 10 | 7.1 | 13.5 | 1.9 | 100 | – | – |
| CCCCCCCCNC(=O)N[C@H]1C=C[C@]2(O[C@H]([C@@H](CC)C(=O)[C@@H](C)[C@@H](O)[C@H](C)[C@@H]3O[C@@H]([C@@H](CC)C(=O)O)CC[C@@H]3C)[C@@H](C)C[C@H]2C)O[C@@]12CC[C@@](C)([C@H]1CC[C@](O)(CC)[C@H](C)O1)O2 | 1 (≈ 0.905 µg/mL) | 10 | 23.3 | 6.3 | 0.27 | 10 | – | – |
| C=CCNC(=S)N[C@H]1C=C[C@]2(O[C@H]([C@@H](CC)C(=O)[C@@H](C)[C@@H](O)[C@H](C)[C@@H]3O[C@@H]([C@@H](CC)C(=O)O)CC[C@@H]3C)[C@@H](C)C[C@H]2C)O[C@@]12CC[C@@](C)([C@H]1CC[C@](O)(CC)[C@H](C)O1)O2 | 1 (≈ 0.849 µg/mL) | 100 | 48.7 | 15.1 | 0.31 | 100 | – | – |
| CC[C@@H](C(=O)[C@@H](C)[C@@H](O)[C@H](C)[C@@H]1O[C@@H]([C@@H](CC)C(=O)O)CC[C@@H]1C)[C@H]1O[C@]2(C=C[C@H](NC(=O)NCCCCl)[C@]3(CC[C@@](C)([C@H]4CC[C@](O)(CC)[C@H](C)O4)O3)O2)[C@H](C)C[C@@H]1C | 10 (≈ 8.7 µg/mL) | 10 | 7.9 | 18.1 | 2.3 | 100 | – | – |
| C=CCNC(=O)N[C@H]1C=C[C@]2(O[C@H]([C@@H](CC)C(=O)[C@@H](C)[C@@H](O)[C@H](C)[C@@H]3O[C@@H]([C@@H](CC)C(=O)O)CC[C@@H]3C)[C@@H](C)C[C@H]2C)O[C@@]12CC[C@@](C)([C@H]1CC[C@](O)(CC)[C@H](C)O1)O2 | 10 (≈ 8.33 µg/mL) | 10 | 12 | 38.3 | 3.2 | 100 | – | – |
| CC[C@@H](C(=O)[C@@H](C)[C@@H](O)[C@H](C)[C@@H]1O[C@@H]([C@@H](CC)C(=O)O)CC[C@@H]1C)[C@H]1O[C@]2(C=C[C@H](N)[C@]3(CC[C@@](C)([C@H]4CC[C@](O)(CC)[C@H](C)O4)O3)O2)[C@H](C)C[C@@H]1C | 10 (≈ 7.5 µg/mL) | 10 | 25.2 | 83.2 | 3.3 | 100 | inactive | – |
